Measurements taken from publication PMC8880306 (Journal of medicinal chemistry, 2021).
Numbering of substitutions follows the chain as printed.

Tests used:
[1] = Oral bioavailability of ARD-61 in mice; type: in vivo; details: mice (data not shown)
Oral exposure = type: in vivo, mice; details: male, SCID, mouse, plasma, 10 mg/kg
Summary of the method: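 Non-tumour-bearing male SCID mice were given single oral gavage at 10 mg/kg in 100% PEG200. Three mice per time point were sacrificed at 1, 3 and 6 h. 300 μL blood was taken per animal and centrifuged at 15000 rpm for 10 min. Plasma was stored at −80 °C and quantified by validated LC-MS/MS. Values are mean ± SD.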

AR protein [2] = biological target: T1, AR protein (Homo sapiens, UniProt P10275); experiment: Western blotting of AR protein in VCaP cells; type: cell-based; details: for time within which AR protein level is effectively reduced / treatment time for near-complete AR depletion: VCaP cell line
T1 sequence (P10275 1-920): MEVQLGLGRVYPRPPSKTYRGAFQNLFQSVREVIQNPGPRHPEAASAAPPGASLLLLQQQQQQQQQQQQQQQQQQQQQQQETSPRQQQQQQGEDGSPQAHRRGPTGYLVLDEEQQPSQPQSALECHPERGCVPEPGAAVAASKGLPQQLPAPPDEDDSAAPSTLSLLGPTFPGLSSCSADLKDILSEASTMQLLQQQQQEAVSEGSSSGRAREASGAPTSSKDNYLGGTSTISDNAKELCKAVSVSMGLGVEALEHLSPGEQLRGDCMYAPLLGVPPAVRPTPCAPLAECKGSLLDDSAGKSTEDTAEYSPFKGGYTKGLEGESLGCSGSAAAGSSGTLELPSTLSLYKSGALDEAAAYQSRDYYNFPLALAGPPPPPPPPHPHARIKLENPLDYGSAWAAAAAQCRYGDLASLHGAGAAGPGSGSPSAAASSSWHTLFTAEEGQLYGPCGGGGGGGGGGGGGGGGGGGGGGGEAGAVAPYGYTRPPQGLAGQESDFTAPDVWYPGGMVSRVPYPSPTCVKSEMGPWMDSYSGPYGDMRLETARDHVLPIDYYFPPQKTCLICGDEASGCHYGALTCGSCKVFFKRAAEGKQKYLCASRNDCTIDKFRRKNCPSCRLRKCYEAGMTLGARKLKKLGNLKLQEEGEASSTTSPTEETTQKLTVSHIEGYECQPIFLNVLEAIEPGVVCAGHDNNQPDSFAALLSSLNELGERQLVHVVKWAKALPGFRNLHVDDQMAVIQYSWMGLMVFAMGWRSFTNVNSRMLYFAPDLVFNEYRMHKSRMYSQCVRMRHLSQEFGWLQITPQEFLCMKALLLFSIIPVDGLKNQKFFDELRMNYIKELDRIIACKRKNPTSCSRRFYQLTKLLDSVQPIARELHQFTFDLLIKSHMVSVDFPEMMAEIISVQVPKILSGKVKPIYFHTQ

[3] = biological target: T2, AR protein (AR T878A mutation) (Homo sapiens, UniProt P10275, T878A); experiment: Western blotting of AR protein in LNCaP cells; type: cell-based; details: LNCaP cell line
T2 sequence (P10275 1-920 T878A): T1 sequence (P10275 1-920) with T878A

AR protein [4] = biological target: T1, AR protein; experiment: Pharmacodynamics: Western blot of AR protein in VCaP xenograft tumors; type: in vivo, mice
[5] = Drug concentrations in plasma and VCaP tumor tissue in SCID mice; type: in vivo; details: VCaP tumor tissue, single 20 mg/kg PO, 6 h
Summary of the method: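 Male CB17 SCID mice carried subcutaneous VCaP xenografts (5 × 10^6 cells in 5 mg/mL Matrigel). At approximately 200 mm3 tumour volume, mice received single 20 mg/kg oral gavage in 100% PEG200. Plasma and tumour were taken at 6 and 24 h, three mice per time point. Tumours were frozen, ground in liquid nitrogen, homogenised in water:acetonitrile 4:1 at 4 °C, acetonitrile-precipitated, then assayed by validated LC-MS/MS.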

VCaP xenograft tumor = experiment: Antitumor activity in the VCaP xenograft tumor model; type: in vivo; details: all dose levels, daily oral, entire 21 day experiment, SCID mice
[6] = single oral administration 20 mg/kg, 6 h
[7] = single oral administration 20 mg/kg, 24 h

Structure (SMILES)	time within which AR protein level is effectively reduced (AR protein [2])	treatment time for near-complete AR depletion (AR protein [2])	time within which AR protein level is effectively reduced [3]	treatment time for near-complete AR depletion [3]	reduction of AR protein level in VCaP tumor tissue (AR protein [4]; [6])	reduction of AR protein level in VCaP tumor tissue (AR protein [4]; [7])	also measured
Cc1cc([C@H](C(=O)N2C[C@H](O)C[C@H]2C(=O)N[C@@H](CC(=O)N2CCC(N3CCC(C#Cc4ccc(C(=O)NC5C(C)(C)C(Oc6ccc(C#N)c(Cl)c6)C5(C)C)cc4)CC3)CC2)c2ccc(-c3scnc3C)cc2)C(C)C)on1 (stereo partly shown) [ARD-61]	–	–	–	–	–	–	oral bioavailability [1]: no oral bioavailability
CC1(C)[C@H](NC(=O)c2ccc(N3CCN(CCNc4ccc5c(c4)C(=O)N(C4CCC(=O)NC4=O)C5=O)CC3)cc2)C(C)(C)[C@H]1Oc1ccc(C#N)c(Cl)c1 (stereo partly drawn) [Compound 16, N-((1R,3R)-3-(3-Chloro-4-cyanophenoxy)-2,2,4,4-tetramethylcyclobutyl)-4-(4-(2-((2-(2,6-dioxopiperidin-3-yl)-1,3-dioxoisoindolin-5-yl)amino)ethyl)piperazin-1-yl)benzamide]	–	–	–	–	–	–	concentration at 1 h (Oral exposure): 1600 nM; concentration at 3 h (Oral exposure): 1200 nM; concentration at 6 h (Oral exposure): 800 nM
CC1(C)[C@H](NC(=O)c2ccc(N3CCN(CC4CN(c5ccc6c(c5)C(=O)N(C5CCC(=O)NC5=O)C6=O)C4)CC3)cc2)C(C)(C)[C@H]1Oc1ccc(C#N)c(Cl)c1 (stereo partly drawn) [Compound 26, N-((1R,3R)-3-(3-Chloro-4-cyanophenoxy)-2,2,4,4-tetramethylcyclobutyl)-4-(4-((1-(2-(2,6-dioxopiperidin-3-yl)-1,3-dioxoisoindolin-5-yl)azetidin-3-yl)methyl)piperazin-1-yl)benzamide]	≤ 3 h	6 h	≤ 3 h	6 h	modest effect	effective in reducing the levels of AR protein	–
CC1(C)[C@H](NC(=O)c2ccc(N3CCN(C4CCN(c5ccc6c(c5)C(=O)N(C5CCC(=O)NC5=O)C6=O)CC4)CC3)cc2)C(C)(C)[C@H]1Oc1ccc(C#N)c(Cl)c1 (stereo partly drawn) [Compound 27, N-((1R,3R)-3-(3-Chloro-4-cyanophenoxy)-2,2,4,4-tetramethylcyclobutyl)-4-(4-(1-(2-(2,6-dioxopiperidin-3-yl)-1,3-dioxoisoindolin-5-yl)piperidin-4-yl)piperazin-1-yl)benzamide]	≤ 3 h	6 h	≤ 3 h	6 h	only modestly	only modestly	tumor concentration (mean ± SD) [5]: 0.3148 ± 0.0937 µg/kg
CC1(C)[C@H](NC(=O)c2ccc(N3CCN(CC4CCN(c5ccc6c(c5)C(=O)N(C5CCC(=O)NC5=O)C6=O)CC4)CC3)cc2)C(C)(C)[C@H]1Oc1ccc(C#N)c(Cl)c1 (stereo partly drawn) [Compound 28, N-((1R,3R)-3-(3-Chloro-4-cyanophenoxy)-2,2,4,4-tetramethylcyclobutyl)-4-(4-((1-(2-(2,6-dioxopiperidin-3-yl)-1,3-dioxoisoindolin-5-yl)piperidin-4-yl)methyl)piperazin-1-yl)benzamide]	≤ 3 h	6 h	≤ 3 h	6 h	modest effect	effective in reducing the levels of AR protein	reduction of AR protein level in VCaP tumor tissue (AR protein [4]; daily oral 10 mg/kg for 3 days, 3 and 6 h after last dose): effectively reduces the levels of AR protein; reduction of AR protein level in VCaP tumor tissue (AR protein [4]; daily oral 10 mg/kg for 3 days, 24 h after last dose): only a modest effect; maximum weight loss (VCaP xenograft tumor): no more than 5%
CC1(C)[C@H](NC(=O)c2ccc(N3CCC(N4CCN(c5ccc6c(c5)C(=O)N(C5CCC(=O)NC5=O)C6=O)CC4)CC3)cc2)C(C)(C)[C@H]1Oc1ccc(C#N)c(Cl)c1 (stereo partly drawn) [Compound 33, N-((1R,3R)-3-(3-Chloro-4-cyanophenoxy)-2,2,4,4-tetramethylcyclobutyl)-4-(4-(4-(2-(2,6-dioxopiperidin-3-yl)-1,3-dioxoisoindolin-5-yl)piperazin-1-yl)piperidin-1-yl)benzamide]	≤ 3 h	–	≤ 3 h	–	–	–	–
CC1(C)[C@H](NC(=O)c2ccc(N3CCC(CN4CCN(c5ccc6c(c5)C(=O)N(C5CCC(=O)NC5=O)C6=O)CC4)CC3)cc2)C(C)(C)[C@H]1Oc1ccc(C#N)c(Cl)c1 (stereo partly drawn) [Compound 34, N-((1R,3R)-3-(3-Chloro-4-cyanophenoxy)-2,2,4,4-tetramethylcyclobutyl)-4-(4-((4-(2-(2,6-dioxopiperidin-3-yl)-1,3-dioxoisoindolin-5-yl)piperazin-1-yl)methyl)piperidin-1-yl)benzamide]	≤ 3 h	6 h	≤ 3 h	6 h	–	–	–
CC1(C)[C@@H](NC(=O)c2ccc(N3CCN(CC4CCN(c5ccc6c(c5)C(=O)N(C5CCC(=O)NC5=O)C6=O)CC4)CC3)cc2)C[C@@H]1Oc1ccc(C#N)c(Cl)c1 (stereo partly drawn) [Compound 43, N-((1S,3S)-3-(3-Chloro-4-cyanophenoxy)-2,2-dimethylcyclobutyl)-4-(4-((1-(2-(2,6-dioxopiperidin-3-yi)-1,3-dioxoisoindolin-5-yl)-piperidin-4-yl)methyl)piperazin-1-yl)benzamide]	–	–	–	–	–	–	times less potent than compound 28 (AR protein [2]; VCaP, AR degradation): approximately 100
CNC(=O)c1ccc(N2C(=S)N(c3ccc(C#N)c(C(F)(F)F)c3)C(=O)C2(C)C)cc1F [enzalutamide, reference compound]	–	–	–	–	–	–	maximum weight loss (VCaP xenograft tumor): no more than 5%
